According to ChEMBL document CHEMBL1134236, “Anti-MRSA cephems. Part 1: C-3 substituted thiopyridinium derivatives” (Bioorg Med Chem Lett, 2001):

Test system: Staphylococcus aureus
Assay: Minimum inhibitory concentration against methicillin-resistant Staphylococcus aureus (MRSA) A27223 in the presence of 50% calf serum.
Format: functional
Conditions: not given
How it was run: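 NCCLS broth MIC in Mueller-Hinton broth with 2% NaCl plus 50% calf serum. Inoculum about 5×10⁵ CFU/mL, incubated at 35 °C for 24 h. Read as the lowest concentration with no visible growth.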

Compound	MIC
NCCC[n+]1ccc(SCC2=C(C(=O)O)N3C(=O)[C@@H](NC(=O)CSc4cc(Cl)ccc4Cl)[C@H]3SC2)cc1CCCC(=O)O.O=C(O)C(F)(F)F.O=C([O-])C(F)(F)F	4 µg/mL

Test system: Staphylococcus aureus
Assay: Concentration required for 90% inhibitory activity against methicillin-resistant Staphylococcus aureus
Format: functional
Conditions: not given
How it was run: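 Panel of 58 MRSA strains tested by NCCLS broth method in Mueller-Hinton broth with 2% NaCl. Inoculum about 5×10⁵ CFU/mL, 35 °C for 24 h. MICs read as no visible growth, and MIC90 derived across the panel.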

Compound	MIC90
NCCC[n+]1ccc(SCC2=C(C(=O)O)N3C(=O)[C@@H](NC(=O)CSc4cc(Cl)ccc4Cl)[C@H]3SC2)cc1CCCC(=O)O.O=C(O)C(F)(F)F.O=C([O-])C(F)(F)F	4 µg/mL

Test system: Enterococcus faecium
Assay: Minimum inhibitory concentration against Enterococcus faecium A24885
Format: functional
Conditions: not given
How it was run: (§1)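 Broth dilution MIC under standard NCCLS-recommended conditions. The MIC was read as the lowest drug concentration giving no visible growth. Where the line states it, 50% calf serum was added.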

Compound	MIC
NCCC[n+]1ccc(SCC2=C(C(=O)O)N3C(=O)[C@@H](NC(=O)CSc4cc(Cl)ccc4Cl)[C@H]3SC2)cc1CCCC(=O)O.O=C(O)C(F)(F)F.O=C([O-])C(F)(F)F	1 µg/mL

Test system: Staphylococcus aureus
Assay: Minimum inhibitory concentration against Staphylococcus aureus / Homo MR A27295
Format: functional
Conditions: not given
How it was run: (§2)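 Broth MIC under NCCLS standard conditions in Mueller-Hinton broth plus 2% NaCl. Inoculum was about 5×10⁵ CFU/mL, incubated at 35 °C for 24 h. The endpoint was the lowest drug concentration inhibiting all visible growth. Where the line states it, 50% calf serum was added.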

Compound	MIC
NCCC[n+]1ccc(SCC2=C(C(=O)O)N3C(=O)[C@@H](NC(=O)CSc4cc(Cl)ccc4Cl)[C@H]3SC2)cc1CCCC(=O)O.O=C(O)C(F)(F)F.O=C([O-])C(F)(F)F	1 µg/mL

Test system: Staphylococcus epidermidis
Assay: Minimum inhibitory concentration against Staphylococcus epidermidis / Imipenem A27368
Format: functional
Conditions: not given
How it was run: as §1

Compound	MIC
NCCC[n+]1ccc(SCC2=C(C(=O)O)N3C(=O)[C@@H](NC(=O)CSc4cc(Cl)ccc4Cl)[C@H]3SC2)cc1CCCC(=O)O.O=C(O)C(F)(F)F.O=C([O-])C(F)(F)F	0.125 µg/mL

Test system: Staphylococcus aureus
Assay: Minimum inhibitory concentration against Staphylococcus aureus / + 50% calf serum A27223
Format: functional
Conditions: not given
How it was run: as §2

Compound	MIC
NCCC[n+]1ccc(SCC2=C(C(=O)O)N3C(=O)[C@@H](NC(=O)CSc4cc(Cl)ccc4Cl)[C@H]3SC2)cc1CCCC(=O)O.O=C(O)C(F)(F)F.O=C([O-])C(F)(F)F	2 µg/mL

Test system: Staphylococcus aureus
Assay: Minimum inhibitory concentration against Staphylococcus aureus / Homo MR A27621
Format: functional
Conditions: not given
How it was run: as §2

Compound	MIC
NCCC[n+]1ccc(SCC2=C(C(=O)O)N3C(=O)[C@@H](NC(=O)CSc4cc(Cl)ccc4Cl)[C@H]3SC2)cc1CCCC(=O)O.O=C(O)C(F)(F)F.O=C([O-])C(F)(F)F	0.5 µg/mL

Test system: Staphylococcus aureus
Assay: Minimum inhibitory concentration against Staphylococcus aureus A9606 with 50% calf serum
Format: functional
Conditions: not given
How it was run: as §1

Compound	MIC
NCCC[n+]1ccc(SCC2=C(C(=O)O)N3C(=O)[C@@H](NC(=O)CSc4cc(Cl)ccc4Cl)[C@H]3SC2)cc1CCCC(=O)O.O=C(O)C(F)(F)F.O=C([O-])C(F)(F)F	0.25 µg/mL

Test system: Staphylococcus aureus
Assay: Minimum inhibitory concentration against Staphylococcus aureus / Hetero MR A27217
Format: functional
Conditions: not given
How it was run: as §2

Compound	MIC
NCCC[n+]1ccc(SCC2=C(C(=O)O)N3C(=O)[C@@H](NC(=O)CSc4cc(Cl)ccc4Cl)[C@H]3SC2)cc1CCCC(=O)O.O=C(O)C(F)(F)F.O=C([O-])C(F)(F)F	0.25 µg/mL

Test system: Staphylococcus aureus
Assay: Minimum inhibitory concentration against Staphylococcus aureus / Pen.+ A9606
Format: functional
Conditions: not given
How it was run: as §1

Compound	MIC
NCCC[n+]1ccc(SCC2=C(C(=O)O)N3C(=O)[C@@H](NC(=O)CSc4cc(Cl)ccc4Cl)[C@H]3SC2)cc1CCCC(=O)O.O=C(O)C(F)(F)F.O=C([O-])C(F)(F)F	0.06 µg/mL

Test system: Streptococcus pneumoniae
Assay: Minimum inhibitory concentration against penicillin resistant Streptococcus pneumoniae A28272
Format: functional
Conditions: not given

Compound	MIC
NCCC[n+]1ccc(SCC2=C(C(=O)O)N3C(=O)[C@@H](NC(=O)CSc4cc(Cl)ccc4Cl)[C@H]3SC2)cc1CCCC(=O)O.O=C(O)C(F)(F)F.O=C([O-])C(F)(F)F	0.06 µg/mL

Test system: Staphylococcus aureus
Assay: Minimum inhibitory concentration against methicillin-resistant Staphylococcus aureus (MRSA) A27223
Format: functional
Conditions: not given
How it was run: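 Broth microdilution per NCCLS in Mueller-Hinton broth with 2% NaCl. Inoculum about 5×10⁵ CFU/mL, incubated at 35 °C for 24 h. MIC is the lowest drug concentration that inhibits all visible growth.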

Compound	MIC
NCCC[n+]1ccc(SCC2=C(C(=O)O)N3C(=O)[C@@H](NC(=O)CSc4cc(Cl)ccc4Cl)[C@H]3SC2)cc1CCCC(=O)O.O=C(O)C(F)(F)F.O=C([O-])C(F)(F)F	0.5 µg/mL

Test system: Staphylococcus haemolyticus
Assay: Minimum inhibitory concentration against Staphylococcus haemolyticus A21638
Format: functional
Conditions: not given
How it was run: as §1

Compound	MIC
NCCC[n+]1ccc(SCC2=C(C(=O)O)N3C(=O)[C@@H](NC(=O)CSc4cc(Cl)ccc4Cl)[C@H]3SC2)cc1CCCC(=O)O.O=C(O)C(F)(F)F.O=C([O-])C(F)(F)F	0.03 µg/mL

Test system: Staphylococcus epidermidis
Assay: Minimum inhibitory concentration against Staphylococcus epidermidis A24548
Format: functional
Conditions: not given
How it was run: as §1

Compound	MIC
NCCC[n+]1ccc(SCC2=C(C(=O)O)N3C(=O)[C@@H](NC(=O)CSc4cc(Cl)ccc4Cl)[C@H]3SC2)cc1CCCC(=O)O.O=C(O)C(F)(F)F.O=C([O-])C(F)(F)F	0.015 µg/mL

Test system: Staphylococcus aureus
Assay: Minimum inhibitory concentration against Staphylococcus aureus / Homo MR A27226
Format: functional
Conditions: not given
How it was run: as §2

Compound	MIC
NCCC[n+]1ccc(SCC2=C(C(=O)O)N3C(=O)[C@@H](NC(=O)CSc4cc(Cl)ccc4Cl)[C@H]3SC2)cc1CCCC(=O)O.O=C(O)C(F)(F)F.O=C([O-])C(F)(F)F	0.25 µg/mL

Test system: Staphylococcus aureus
Assay: Minimum inhibitory concentration against Staphylococcus aureus A27218 with 50% calf serum
Format: functional
Conditions: not given
How it was run: as §2

Compound	MIC
NCCC[n+]1ccc(SCC2=C(C(=O)O)N3C(=O)[C@@H](NC(=O)CSc4cc(Cl)ccc4Cl)[C@H]3SC2)cc1CCCC(=O)O.O=C(O)C(F)(F)F.O=C([O-])C(F)(F)F	0.5 µg/mL

Test system: Staphylococcus aureus
Assay: Minimum inhibitory concentration against Staphylococcus aureus / Hetero MR A27218
Format: functional
Conditions: not given
How it was run: as §2

Compound	MIC
NCCC[n+]1ccc(SCC2=C(C(=O)O)N3C(=O)[C@@H](NC(=O)CSc4cc(Cl)ccc4Cl)[C@H]3SC2)cc1CCCC(=O)O.O=C(O)C(F)(F)F.O=C([O-])C(F)(F)F	0.5 µg/mL

Test system: Enterococcus faecium
Assay: Minimum inhibitory concentration against Enterococcus faecium Amp. R. Vanco. S A28156
Format: functional
Conditions: not given
How it was run: as §1

Compound	MIC
NCCC[n+]1ccc(SCC2=C(C(=O)O)N3C(=O)[C@@H](NC(=O)CSc4cc(Cl)ccc4Cl)[C@H]3SC2)cc1CCCC(=O)O.O=C(O)C(F)(F)F.O=C([O-])C(F)(F)F	32 µg/mL

Test system: Staphylococcus epidermidis
Assay: Minimum inhibitory concentration against Staphylococcus epidermidis / MR A25783
Format: functional
Conditions: not given
How it was run: as §1

Compound	MIC
NCCC[n+]1ccc(SCC2=C(C(=O)O)N3C(=O)[C@@H](NC(=O)CSc4cc(Cl)ccc4Cl)[C@H]3SC2)cc1CCCC(=O)O.O=C(O)C(F)(F)F.O=C([O-])C(F)(F)F	0.03 µg/mL

Test system: Staphylococcus aureus
Assay: Minimum inhibitory concentration against Staphylococcus aureus / Pen.- A9497
Format: functional
Conditions: not given
How it was run: as §1

Compound	MIC
NCCC[n+]1ccc(SCC2=C(C(=O)O)N3C(=O)[C@@H](NC(=O)CSc4cc(Cl)ccc4Cl)[C@H]3SC2)cc1CCCC(=O)O.O=C(O)C(F)(F)F.O=C([O-])C(F)(F)F	0.001 µg/mL

Test system: Staphylococcus aureus
Assay: Minimum inhibitory concentration against Staphylococcus aureus A20241 /MS/Pen.
Format: functional
Conditions: not given
How it was run: as §1

Compound	MIC
NCCC[n+]1ccc(SCC2=C(C(=O)O)N3C(=O)[C@@H](NC(=O)CSc4cc(Cl)ccc4Cl)[C@H]3SC2)cc1CCCC(=O)O.O=C(O)C(F)(F)F.O=C([O-])C(F)(F)F	0.06 µg/mL

Test system: Enterococcus faecalis
Assay: Minimum inhibitory concentration against Enterococcus faecalis A20688
Format: functional
Conditions: not given
How it was run: as §1

Compound	MIC
NCCC[n+]1ccc(SCC2=C(C(=O)O)N3C(=O)[C@@H](NC(=O)CSc4cc(Cl)ccc4Cl)[C@H]3SC2)cc1CCCC(=O)O.O=C(O)C(F)(F)F.O=C([O-])C(F)(F)F	0.25 µg/mL

Test system: Streptococcus pneumoniae
Assay: Minimum inhibitory concentration against Streptococcus pneumoniae / Pen.I A27881
Format: functional
Conditions: not given
How it was run: as §1

Compound	MIC
NCCC[n+]1ccc(SCC2=C(C(=O)O)N3C(=O)[C@@H](NC(=O)CSc4cc(Cl)ccc4Cl)[C@H]3SC2)cc1CCCC(=O)O.O=C(O)C(F)(F)F.O=C([O-])C(F)(F)F	0.007 µg/mL

Test system: Staphylococcus aureus
Assay: Dose required for protective activity against methicillin-resistant Staphylococcus aureus (MRSA) A27223 in mouse following i.m. administration.
Conditions: im, read-out: PD50

Compound	ED50
NCCC[n+]1ccc(SCC2=C(C(=O)O)N3C(=O)[C@@H](NC(=O)CSc4cc(Cl)ccc4Cl)[C@H]3SC2)cc1CCCC(=O)O.O=C(O)C(F)(F)F.O=C([O-])C(F)(F)F	5.1 mg/kg

Test system: Enterococcus faecalis
Assay: Minimum inhibitory concentration against Enterococcus faecalis A20688 with 50% calf serum
Format: functional
Conditions: not given
How it was run: as §1

Compound	MIC
NCCC[n+]1ccc(SCC2=C(C(=O)O)N3C(=O)[C@@H](NC(=O)CSc4cc(Cl)ccc4Cl)[C@H]3SC2)cc1CCCC(=O)O.O=C(O)C(F)(F)F.O=C([O-])C(F)(F)F	1 µg/mL

Test system: Staphylococcus aureus
Assay: Minimum inhibitory concentration against Staphylococcus aureus / Homo MR A27223
Format: functional
Conditions: not given
How it was run: as §2

Compound	MIC
NCCC[n+]1ccc(SCC2=C(C(=O)O)N3C(=O)[C@@H](NC(=O)CSc4cc(Cl)ccc4Cl)[C@H]3SC2)cc1CCCC(=O)O.O=C(O)C(F)(F)F.O=C([O-])C(F)(F)F	0.5 µg/mL

Test system: Staphylococcus aureus
Assay: Minimum inhibitory concentration against Staphylococcus aureus / MR. P- A27225
Format: functional
Conditions: not given
How it was run: as §2

Compound	MIC
NCCC[n+]1ccc(SCC2=C(C(=O)O)N3C(=O)[C@@H](NC(=O)CSc4cc(Cl)ccc4Cl)[C@H]3SC2)cc1CCCC(=O)O.O=C(O)C(F)(F)F.O=C([O-])C(F)(F)F	0.5 µg/mL

Test system: not listed separately
Assay: Concentration required for the inhibitory activity against PBP2a
Conditions: not given

Compound	IC50
NCCC[n+]1ccc(SCC2=C(C(=O)O)N3C(=O)[C@@H](NC(=O)CSc4cc(Cl)ccc4Cl)[C@H]3SC2)cc1CCCC(=O)O.O=C(O)C(F)(F)F.O=C([O-])C(F)(F)F	3.4 µM

Test system: Staphylococcus haemolyticus
Assay: Minimum inhibitory concentration against Staphylococcus haemolyticus / Homo MR A27229
Format: functional
Conditions: not given
How it was run: as §1

Compound	MIC
NCCC[n+]1ccc(SCC2=C(C(=O)O)N3C(=O)[C@@H](NC(=O)CSc4cc(Cl)ccc4Cl)[C@H]3SC2)cc1CCCC(=O)O.O=C(O)C(F)(F)F.O=C([O-])C(F)(F)F	1 µg/mL

Test system: Streptococcus pyogenes
Assay: Minimum inhibitory concentration against Streptococcus pyogenes Todd Hewitt A9604
Format: functional
Conditions: not given
How it was run: as §1

Compound	MIC
NCCC[n+]1ccc(SCC2=C(C(=O)O)N3C(=O)[C@@H](NC(=O)CSc4cc(Cl)ccc4Cl)[C@H]3SC2)cc1CCCC(=O)O.O=C(O)C(F)(F)F.O=C([O-])C(F)(F)F	0.0005 µg/mL
